# Compound activity: PubChem, The Scripps Research Institute Molecular Screening Center
# Compounds with a hit are over-represented: about 3% of the library has one in this group of screens.
# HTR1E antagonist: 5-HT1E receptor antagonists, primary screen, cell-based, HTS; 5-hydroxytryptamine receptor 1E (Homo sapiens), P28566; CHO 5-HT1E Ga15 NFAT-bla reporter, FRET, antagonist; inhibition, % at 6 µM; 65,000 tested, 0.99% active;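 active = inhibition above a set limit, the mean inhibition across every tested compound plus 3 SD, cut at about 29% in these data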;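 also: signal is the 460 over 535 nm emission ratio of beta-lactamase substrate; 0% = agonist plus DMSO wells and 100% = wells without agonist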
# S1P3 ag: human S1P3 receptor agonists, primary screen, cell-based, primary and confirmation, NFAT-BLA reporter | Sphingosine 1-phosphate receptor 3 (Homo sapiens), Q99500 | S1P3 NFAT-BLA reporter cells, agonism, FRET ratio; relative to 1 µM S1P, basal subtracted | activation, % at 4.5 µM | 60,000 tested, 0.1% active;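 active = activation above the screen-wide mean plus 3 SD, cut at about 4.5% in these data, passing the limit was not always enough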
#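 material = human S1P3 NFAT-BLA reporter CHO cells | schedule = 4 h compound at 37 °C, 2 h substrate at RT | measured by = fluorescent BLA substrate, ex 405 nm, em 460/535 nm ratio | controls = 1 µM S1P reference | replication = primary once, confirmation triplicate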
# 5HT1a antag: human 5-HT1a receptor antagonists, primary screen, cell-based, CHO, Ga15 NFAT-bla reporter | CHO 5-HT1a Ga15 NFAT-bla reporter, antagonist mode | inhibition, % at 10 µM | 62,000 tested, 0.68% active | AID 612, 2007;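 active = inhibition above the mean of all tested compounds plus 3 SD, cut at about 43% in these data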;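 also: receptor stimulated by 5-CT agonist at 100 nM near EC80; beta-lactamase reporter measured by ratiometric fluorescence of a cleavable substrate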
# Target sequence (P08908 whole entry, looked up): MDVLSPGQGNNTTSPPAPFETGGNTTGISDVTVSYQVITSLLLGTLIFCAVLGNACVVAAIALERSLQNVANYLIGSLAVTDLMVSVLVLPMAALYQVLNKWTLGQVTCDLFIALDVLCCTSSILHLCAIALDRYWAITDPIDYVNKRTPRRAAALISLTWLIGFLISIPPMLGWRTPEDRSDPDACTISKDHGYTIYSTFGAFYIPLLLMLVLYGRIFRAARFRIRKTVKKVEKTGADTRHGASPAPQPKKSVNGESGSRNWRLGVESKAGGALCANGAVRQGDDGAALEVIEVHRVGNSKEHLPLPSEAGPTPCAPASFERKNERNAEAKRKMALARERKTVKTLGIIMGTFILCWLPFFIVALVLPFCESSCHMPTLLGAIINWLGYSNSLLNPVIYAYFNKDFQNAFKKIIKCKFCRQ
# S1P1 ag-PAM: S1P1 agonists and agonism potentiators, primary screen, cell-based, primary and confirmation screens, CRE-bla reporter; Sphingosine 1-phosphate receptor 1 (Homo sapiens), P21453; S1P1 CRE-bla cells, forskolin, beta-lactamase FRET, potentiator mode; S1P1 agonist co-added at EC20, 2 nM; 100% = saturating reference agonist, 0% = basal; activation, % at 9.5 µM; 56,000 tested, 0.57% active;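 active = activation above a cutoff set at the mean activation of all tested compounds plus 3 SD, cut at about 54% in these data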;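 also: forskolin at 4 µM as EC80 and the EC20 agonist is SEW2871; 100% = SEW2871 at its EC100 plus forskolin at EC80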
# HTR1A agonist: human 5-HT1a receptor agonists, primary screen, cell-based, CHO, Ga15 NFAT-bla reporter. CHO 5-HT1a Ga15 NFAT-bla reporter, FRET ratio; 0% basal, 100% maximal reference agonist. activation, % at 10 µM. 65,000 tested, 0.56% active;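 active = activation above the screen-wide mean activation plus 3 SD, cut at about 19% in these data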;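 also: 0% = DMSO wells and 100% = 5-CT at EC100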
# HTR1E agonist: 5-HT1E receptor agonists, primary screen, cell-based, HTS; 65,000 tested, 0.69% active; AID 574, 2007; CHO 5-HT1E Ga15 NFAT-bla reporter, FRET; 0% DMSO wells, 100% control agonist wells; 5-hydroxytryptamine receptor 1E (Homo sapiens), P28566; activation, % at 6 µM;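 active = activation above a set limit, the screen-wide mean activation plus 3 SD, cut at about 8.5% in these data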;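 also: 100% = positive control agonist at 1 µM giving full maximal response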
# * hit, by the source's call; / = not tested or not shown.
SMILES,HTR1E antagonist,S1P3 ag,5HT1a antag,S1P1 ag-PAM,HTR1A agonist,HTR1E agonist
O=c1c2nnn(Cc3ccccc3)c2ncn1-c1ccccc1,2,0,-12,7,-1,1
CCOc1nc(C)ccc1-c1noc(-c2ccncc2)n1,8,1,-12,56*,0,0
COC(=O)c1[nH]c2c(c1C)C(=O)CC(c1ccccc1)C2 (configuration not stated),68*,-1,55*,-26,-1,-2
CSc1ncccc1C(=O)OCc1ccccc1F,-3,0,-8,25,73*,2
CCCCSc1nc(N)c(C#N)c(-c2cccs2)c1C#N,32*,-4,/,-4,3,0
CCOc1cc(-c2nc(-c3ccc(OC)cc3)no2)cc(OCC)c1OCC,-12,0,-12,0,1,0
CCn1c(SCC(=O)NCC2CCCO2)nc2c(c1=O)SC(C)C2 (configuration not stated),-8,0,-10,-14,19*,1
CC(NC(=O)c1cc(-c2ccc(Br)cc2)on1)c1ccccc1 (configuration not stated),0,0,-9,-31,-4,0
COc1ccccc1N1CCN(CC(O)c2ccc3cc[nH]c3c2)CC1 (configuration not stated),21,-1,87*,19,6,2
Cc1nc(SCC(=O)N2CCN(c3ccccc3)CC2)c2c(=O)n(C)c(=O)n(C)c2n1,4,0,10,13,-3,0
CC(=O)C1=C(C)NC(SCC(=O)c2ccc(Cl)c(Cl)c2)=C(C#N)C1c1ccco1 (configuration not stated),21,0,13,25,-2,-1
COc1ccccc1N1CCN(Cc2ccco2)CC1,0,0,16,0,-4,9.2*
CCOC(=O)c1ccc(N=c2sc(C(=O)OC)cc(=O)n2CCCN2CCOCC2)cc1,40*,-2,32,25,0,-2
CCc1cc2c(C)cc(=O)oc2cc1OC(=O)C1CCCN1C(=O)OC(C)(C)C (configuration not stated),2,-1,16,9,1,1
Cc1ccc(/C(COc2ccccc2O)=N\O)cc1,-3,-1,10,6,-5,0
COc1ccc(C(=O)N2CCCC(c3nc(-c4ccc(OC)c(OC)c4)no3)C2)c(OC)c1 (configuration not stated),-4,-1,-11,55,20*,0
CCOC(=O)N1CCN(S(=O)(=O)c2ccc(F)c(C(=O)Nc3cccc(C)c3C)c2)CC1,-6,2,-6,-2,0,0
COCCNC(=O)c1cn(C)c(=O)c2cc(OC)c(OC)cc12,5,/,11,/,0,-1
CCOc1cc(-c2nc(-c3ccncc3)no2)cc(OCC)c1OCC,-18,0,-3,-5,1,0
COc1ccccc1NC(=O)Cc1noc(CN(C)Cc2cccs2)n1,1,1,-7,19,-1,0
CCOc1nc(-c2ccccc2)ccc1-c1noc(-c2ccncc2)n1,-6,0,-2,13,-2,-1
CC(C)n1c2ccccc2c2nc3ccccc3nc21,32*,0,6,-38,5,0
CCN1CCN(c2ncc(C(=O)Nc3cc(Cl)ccc3OC)c3ccccc23)CC1,20,-1,-10,22,0,40*
COc1ccc(Cl)cc1NC(=O)c1ccco1,-6,0,8,0,0,23*
COc1ccc2c(c1)C(=O)N(c1ccccc1OC)C(=O)C2(C)C,10,0,-1,3,-1,0
SMILES,HTR1E antagonist,S1P3 ag,5HT1a antag,S1P1 ag-PAM,HTR1A agonist,HTR1E agonist
CCN(CCCNC(=O)COc1cc(=O)n(C)c2ccccc12)c1cccc(C)c1,-12,0,1,-31,0,24*
CC(=O)Nc1cccc(Oc2cc(C#N)c(C#N)cc2N2CCCCCC2)c1,12,-1,-7,11,1,0
O=C(Nc1nc2c(s1)CCCC2)c1cc2n(n1)C(C(F)(F)F)CC(C1CC1)N2 (configuration not stated),8,0,-1,107*,-1,0
Cc1noc(C)c1CSc1nnc2n(-c3ccccc3)c(=O)c3ccccc3n12,-2,0,-12,-3,1,0
c1csc(CCNc2ncnc3sc4c(c23)CCC4)c1,16,-2,32,153*,3,1
COc1cc(CNc2ccc(N3CCOCC3)c(C(=O)O)c2)ccc1OCC(N)=O,-1,0,-1,-6,-2,34*
c1ccc(C(Cc2nc(-c3ccncc3)no2)c2ccccc2)cc1,4,42*,37,/,-1,-1
CCOc1ccc(-c2nc(-c3ccccc3C)no2)cc1,-8,-1,-2,110*,0,0
CCn1nc(C(=O)OCc2c(C)noc2C)c2ccccc2c1=O,29*,-1,11,-22,-1,0
Cc1ccc(CNC(=O)c2cc3c(=O)n4ccccc4nc3n(CC3CCCO3)c2=N)cc1 (configuration not stated),-13,11,/,-142,32*,4
O=c1c2ccccc2nc(SCc2cn3ccsc3n2)n1-c1ccccc1,38*,0,-1,-40,1,0
